In ChEMBL document CHEMBL4359929, “Piperidine and piperazine inhibitors of fatty acid amide hydrolase targeting excitotoxic pathology” (Bioorg Med Chem, 2019):
Calls of active or inactive are those of the source. No cut-off for these calls is given here.

Experiments:
[1] = molecular target: T1, Fatty-acid amide hydrolase 1 (Homo sapiens, UniProt O00519); assay: Inhibition of human recombinant MBP-tagged FAAH expressed in Escherichia coli cells using AAMCA as substrate incubated for 15 mins followed by substrate addition and measured after every 20 mins for 4 hrs by fluorescence based assay
T1 sequence (O00519 whole entry): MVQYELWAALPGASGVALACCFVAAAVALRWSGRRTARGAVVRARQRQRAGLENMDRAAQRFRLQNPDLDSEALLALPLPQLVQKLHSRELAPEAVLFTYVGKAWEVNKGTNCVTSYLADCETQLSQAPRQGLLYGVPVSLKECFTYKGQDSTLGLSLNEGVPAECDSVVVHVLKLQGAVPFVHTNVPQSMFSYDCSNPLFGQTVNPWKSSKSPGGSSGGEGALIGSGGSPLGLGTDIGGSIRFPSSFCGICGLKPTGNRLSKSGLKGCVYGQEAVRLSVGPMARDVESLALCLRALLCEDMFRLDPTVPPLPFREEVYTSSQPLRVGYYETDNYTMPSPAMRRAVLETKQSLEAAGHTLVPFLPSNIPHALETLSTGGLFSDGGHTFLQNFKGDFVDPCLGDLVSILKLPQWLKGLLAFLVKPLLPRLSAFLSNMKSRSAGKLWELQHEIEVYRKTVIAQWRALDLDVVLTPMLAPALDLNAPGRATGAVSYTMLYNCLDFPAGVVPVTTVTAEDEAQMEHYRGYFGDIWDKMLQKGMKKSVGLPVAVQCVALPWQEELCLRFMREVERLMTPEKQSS
Method in brief: (§1)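 Fluorescent enzyme assay in throughput format. Human recombinant FAAH or purified rat FAAH used arachidonoyl 7-amino-4-methylcoumarin amide as substrate; human recombinant MGL was run by a similar fluorometric procedure.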

[2] = Stability in human liver microsomes assessed as half life; type: ADME, Microsome
Method in brief: (§2)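 Stability assessed as half-life in human, rat and mouse plasma and gastric fluid, and in human, rat and mouse liver microsomal preparations.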

[3] = Stability in human gastric fluid assessed as half life; type: ADME, tissue-based, Gastric juice; method in brief: as §2
[4] = molecular target: T2, Fatty-acid amide hydrolase 1 (Rattus norvegicus, UniProt P97612); assay: Inhibition of rat recombinant His/GST-tagged FAAH expressed in Escherichia coli cells using AAMCA as substrate incubated for 15 mins followed by substrate addition and measured after every 20 mins for 4 hrs by fluorescence based assay; method in brief: as §1
T2 sequence (P97612 whole entry): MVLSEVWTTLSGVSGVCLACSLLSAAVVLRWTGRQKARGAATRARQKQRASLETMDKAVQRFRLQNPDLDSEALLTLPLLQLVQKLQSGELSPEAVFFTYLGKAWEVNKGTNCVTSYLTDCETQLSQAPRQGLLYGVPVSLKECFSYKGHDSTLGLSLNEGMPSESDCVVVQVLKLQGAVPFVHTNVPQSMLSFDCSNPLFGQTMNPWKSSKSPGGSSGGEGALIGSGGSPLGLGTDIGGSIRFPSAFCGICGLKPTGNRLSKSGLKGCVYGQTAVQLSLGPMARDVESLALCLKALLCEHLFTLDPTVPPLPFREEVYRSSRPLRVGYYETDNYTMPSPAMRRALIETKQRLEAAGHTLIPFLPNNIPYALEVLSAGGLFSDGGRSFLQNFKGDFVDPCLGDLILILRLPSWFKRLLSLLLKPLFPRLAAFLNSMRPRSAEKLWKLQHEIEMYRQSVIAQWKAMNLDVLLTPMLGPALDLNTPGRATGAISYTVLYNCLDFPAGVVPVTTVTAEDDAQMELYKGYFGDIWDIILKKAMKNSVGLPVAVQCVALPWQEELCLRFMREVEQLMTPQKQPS

[5] = molecular target: Cannabinoid receptor 2 (Homo sapiens) (UniProt P34972); assay: Displacement of [3H]CP55940 from human CB2 receptor expressed in HEK293 cells by competition-equilibrium binding analysis; type: cell-based
Method in brief: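 HEK293 cell membranes expressing mouse or human CB2; competition-equilibrium binding against [3H]CP-55,940.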

[6] = Stability in rat plasma assessed as half life; type: ADME, cell-free; method in brief: as §2
[7] = test system: Hippocampus; assay: Neuroprotective activity against Sprague-Dawley rat hippocampus assessed as decrease in KA-induced excitotoxicity by measuring increase in GluR1 level at 3 to 30 uM preincubated for 1 hr followed by KA stimulation for 2 hrs in continued presence of compound followed by KA wash out and then further incubation with compound for 24 hrs by immunoblot analysis; type: functional, tissue-based
Method in brief: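 Sprague-Dawley rat hippocampal slices (400 μm, postnatal day 12) cultured 18–20 days at 37 °C, 5% CO2. Pretreated 60 min with 3–30 μM compound or 0.1% DMSO, then 60 μM kainic acid for 2 h with compound. Three washouts, then 24 h recovery with 30 μM compound. Harvested in groups of 7–9; GluR1, synaptophysin and synapsin IIb by immunoblot with optical density. Unpaired t-tests.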

[8] = molecular target: T3, Monoglyceride lipase (Homo sapiens, UniProt Q99685); assay: Inhibition of human recombinant His-tagged MGL expressed in Escherichia coli BL21 DE3 cells using AHMMCE as substrate preincubated with enzyme for 15 mins followed by substrate addition and measured after every 15 mins for 3 hrs by fluorescence based assay; method in brief: as §1
T3 sequence (Q99685 whole entry): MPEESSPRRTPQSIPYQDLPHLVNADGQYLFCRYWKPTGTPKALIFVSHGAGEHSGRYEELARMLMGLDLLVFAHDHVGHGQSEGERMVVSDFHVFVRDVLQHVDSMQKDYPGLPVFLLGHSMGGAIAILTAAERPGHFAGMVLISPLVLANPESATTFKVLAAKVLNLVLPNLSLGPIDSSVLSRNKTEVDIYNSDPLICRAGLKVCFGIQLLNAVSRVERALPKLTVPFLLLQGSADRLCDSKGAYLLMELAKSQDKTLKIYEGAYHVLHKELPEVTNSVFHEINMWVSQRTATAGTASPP

[9] = organism: Homo sapiens; assay: Selectivity ratio of IC50 for human full length ABHD6 expressed in Escherichia coli cells to IC50 for human recombinant MBP-tagged FAAH expressed in Escherichia coli cells by fluorescence based assay
[10] = Stability in human plasma assessed as half life; type: ADME, cell-free; method in brief: as §2
[11] = Stability in rat liver microsomes assessed as half life; type: ADME, Microsome; method in brief: as §2
[12] = Stability in mouse plasma assessed as half life; type: ADME, cell-free; method in brief: as §2
[13] = organism: Homo sapiens; assay: Selectivity ratio of IC50 for human recombinant His-tagged MGL expressed in Escherichia coli BL21 DE3 cells to IC50 for human recombinant MBP-tagged FAAH expressed in Escherichia coli cells by fluorescence based assay
[14] = molecular target: Cannabinoid receptor 1 (Rattus norvegicus) (UniProt P20272); assay: Displacement of [3H]CP55940 from CB1 receptor in rat brain by competition-equilibrium binding analysis
[15] = molecular target: T4, Fatty-acid amide hydrolase 1 (Rattus norvegicus) (UniProt P97612); assay: Inhibition of FAAH in rat brain membrane at 1 to 10 uM incubated for 30 mins followed by incubation with FP-Rh probe for 45 mins by ABPP assay; type: cell membranes
T4 sequence (whole entry): T2 sequence (P97612 whole entry)
Method in brief: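 Gel-based competitive ABPP on rat brain membrane homogenates (10 mg/mL protein). Compound at 1 and 10 μM or DMSO for 30 min at room temperature, then 10 μM rhodamine-tagged fluorophosphonate probe for 45 min at room temperature. FAAH was run with a reference FAAH inhibitor at 10 μM as positive control. Serine hydrolase labelling read by in-gel fluorescence.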

[16] = Stability in rat gastric fluid assessed as half life; type: ADME, tissue-based, Gastric juice; method in brief: as §2

Cannabinoid receptor 2 (Homo sapiens), sequence (P34972 whole entry): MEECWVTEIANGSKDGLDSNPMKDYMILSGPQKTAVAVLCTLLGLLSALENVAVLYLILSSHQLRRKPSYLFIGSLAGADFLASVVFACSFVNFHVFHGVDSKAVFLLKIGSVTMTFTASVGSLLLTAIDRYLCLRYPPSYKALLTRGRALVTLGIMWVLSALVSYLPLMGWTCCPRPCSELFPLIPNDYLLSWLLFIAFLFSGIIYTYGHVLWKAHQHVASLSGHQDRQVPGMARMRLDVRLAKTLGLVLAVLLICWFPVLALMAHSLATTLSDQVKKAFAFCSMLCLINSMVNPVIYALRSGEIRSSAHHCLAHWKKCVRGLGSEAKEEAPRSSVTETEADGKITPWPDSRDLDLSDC
Cannabinoid receptor 1 (Rattus norvegicus), sequence (P20272 whole entry, looked up): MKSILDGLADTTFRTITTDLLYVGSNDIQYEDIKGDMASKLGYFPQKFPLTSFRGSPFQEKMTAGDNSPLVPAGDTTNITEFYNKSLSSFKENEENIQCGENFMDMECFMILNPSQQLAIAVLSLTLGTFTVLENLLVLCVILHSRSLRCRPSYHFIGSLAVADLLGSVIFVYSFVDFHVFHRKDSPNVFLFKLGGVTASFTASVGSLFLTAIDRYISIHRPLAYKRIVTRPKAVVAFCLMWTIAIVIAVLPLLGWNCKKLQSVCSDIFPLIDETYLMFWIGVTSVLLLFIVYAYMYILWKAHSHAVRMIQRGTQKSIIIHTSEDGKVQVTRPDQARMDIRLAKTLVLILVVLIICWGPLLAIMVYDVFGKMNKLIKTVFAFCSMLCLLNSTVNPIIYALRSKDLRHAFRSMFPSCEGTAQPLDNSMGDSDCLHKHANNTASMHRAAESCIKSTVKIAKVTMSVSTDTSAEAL

| Compound | IC50 [1] | half-life [2] | half-life [3] | IC50 [4] | Activity [5] | half-life [6] | inhibition [7] | IC50 [8] | Ratio IC50 [9] | half-life [10] | half-life [11] | half-life [12] | Ratio IC50 [13] | Activity [14] | inhibition [15] | half-life [16] |
| --- | --- | --- | --- | --- | --- | --- | --- | --- | --- | --- | --- | --- | --- | --- | --- | --- |
| C[C@@H]1CN(c2ccc(F)cc2)CCN1C(=O)Oc1cccc(N2CCS(=O)(=O)CC2)c1 | 11.7 nM | 15 to 25 min | > 60 min | 6.3 nM | inactive | > 60 min | Active | > 1000 nM | > 1000 | > 60 min | 15 to 25 min | > 60 min | > 1000 | inactive | 100% | > 60 min |
| O=C(Oc1cccc(N2CCS(=O)(=O)CC2)c1)N1CCC(c2ccc(N3CCC3)cc2)CC1 | 7.9 nM | 15 to 25 min | > 60 min | 5.8 nM | inactive | > 60 min | Active | > 1000 nM | > 1000 | > 60 min | 15 to 25 min | > 60 min | > 1000 | inactive | 100% | > 60 min |
